Laboratory results published in ChEMBL document CHEMBL5724801, “EUbOPEN Chemogenomics Library - Multiplex” (2024).
Several values for one entry are separate records, joined by “and”; a condition that tells them apart may be missing. Equal values may be shown once.

What was measured:
Assay type in all cases: toxicity, cell-based
[1] = system: HEK-293T; test: Multiplex assay against HEK293T; conditions: human
Summary of the method: (§1)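 Live cells carried four stains from seeding: Hoechst33342, BioTracker Green Microtubule Cytoskeleton Dye, MitoTracker Red and Annexin V Alexa Fluor 680. They were imaged on a CQ1 microscope at 37°C and 5% CO2 after compound addition. Using CellPathfinder machine-learning gating, cells were split into Hoechst high-intensity objects or normal cells, normal cells into healthy, pyknosed or fragmented nuclei, and pyknosed cells into mitotic or apoptotic; tubulin, mitochondrial-mass and membrane-permeability phenotypes are per cents of healthy-nucleus cells.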

[2] = system: Fibroblast; test: Multiplex assay against human fibroblast; summary of the method: as §1
[3] = system: U2OS; test: Multiplex assay against U2OS; conditions: human; summary of the method: as §1
[4] = 12 h, 1 µM, compound concentration 1 uM
[5] = 12 h, 10 µM, compound concentration 10 uM
[6] = 24 h, 1 µM, compound concentration 1 uM
[7] = 24 h, 10 µM, compound concentration 10 uM
[8] = 48 h, 1 µM, compound concentration 1 uM
[9] = 48 h, 10 µM, compound concentration 10 uM

SMILES: COc1cc(Nc2ncc3c(n2)-c2ccc(Cl)cc2C(c2c(F)cccc2OC)=NC3)ccc1C(=O)O [ALISERTIB]
- Population Apoptotic (%) [1, 4]: 38% and 61%
- Population Fragmented Nuclei (%) [1, 4]: 3% and 7%
- Population Healthy Nuclei (%) [1, 4]: 88% and 85%
- Population Hoechst High Intensity Objects (%) [1, 4]: 5% and 7%
- Population Membrane Permeable-Phenotype (%) [1, 4]: 0%
- Population Mitochondria Different-Phenotype (%) [1, 4]: 44% and 69%
- Population Mitotic Cells (%) [1, 4]: 61% and 38%
- Population Normal (%) [1, 4]: 94% and 93%
- Population Pyknosed Nuclei (%) [1, 4]: 7%
- Population Tubulin-Different-Phenotype (%) [1, 4]: 46% and 49%
- Population Apoptotic (%) [1, 5]: 61% and 88%
- Population Fragmented Nuclei (%) [1, 5]: 8% and 9%
- Population Healthy Nuclei (%) [1, 5]: 74% and 72%
- Population Hoechst High Intensity Objects (%) [1, 5]: 9% and 15%
- Population Membrane Permeable-Phenotype (%) [1, 5]: 0%
- Population Mitochondria Different-Phenotype (%) [1, 5]: 80% and 82%
- Population Normal (%) [1, 5]: 90% and 84%
- Population Pyknosed Nuclei (%) [1, 5]: 16% and 17%
- Population Tubulin-Different-Phenotype (%) [1, 5]: 68% and 54%
- Population Apoptotic (%) [1, 6]: 50% and 47%
- Population Fragmented Nuclei (%) [1, 6]: 10% and 9%
- Population Healthy Nuclei (%) [1, 6]: 82% and 81%
- Population Hoechst High Intensity Objects (%) [1, 6]: 3% and 9%
- Population Membrane Permeable-Phenotype (%) [1, 6]: 0%
- Population Mitochondria Different-Phenotype (%) [1, 6]: 25% and 47%
- Population Mitotic Cells (%) [1, 6]: 50% and 52%
- Population Normal (%) [1, 6]: 96% and 90%
- Population Pyknosed Nuclei (%) [1, 6]: 7% and 9%
- Population Tubulin-Different-Phenotype (%) [1, 6]: 31% and 30%
- Population Apoptotic (%) [1, 7]: 54% and 56%
- Population Fragmented Nuclei (%) [1, 7]: 8% and 12%
- Population Healthy Nuclei (%) [1, 7]: 74% and 55%
- Population Membrane Permeable-Phenotype (%) [1, 7]: 0% and 1%
- Population Mitochondria Different-Phenotype (%) [1, 7]: 75% and 86%
- Population Mitotic Cells (%) [1, 7]: 45% and 43%
- Population Normal (%) [1, 7]: 93% and 65%
- Population Pyknosed Nuclei (%) [1, 7]: 16% and 31%
- Population Tubulin-Different-Phenotype (%) [1, 7]: 64% and 50%
- Population Apoptotic (%) [1, 8]: 31% and 57%
- Population Fragmented Nuclei (%) [1, 8]: 14% and 16%
- Population Healthy Nuclei (%) [1, 8]: 79% and 77%
- Population Membrane Permeable-Phenotype (%) [1, 8]: 0%
- Population Mitochondria Different-Phenotype (%) [1, 8]: 14% and 27%
- Population Mitotic Cells (%) [1, 8]: 68% and 42%
- Population Normal (%) [1, 8]: 96% and 84%
- Population Pyknosed Nuclei (%) [1, 8]: 5%
- Population Tubulin-Different-Phenotype (%) [1, 8]: 17% and 24%
- Population Apoptotic (%) [1, 9]: 48% and 82%
- Population Fragmented Nuclei (%) [1, 9]: 13% and 19%
- Population Healthy Nuclei (%) [1, 9]: 78% and 61%
- Population Membrane Permeable-Phenotype (%) [1, 9]: 0% and 4%
- Population Mitochondria Different-Phenotype (%) [1, 9]: 57% and 73%
- Population Normal (%) [1, 9]: 94% and 67%
- Population Pyknosed Nuclei (%) [1, 9]: 7% and 19%
- Population Tubulin-Different-Phenotype (%) [1, 9]: 42% and 38%
- Population Apoptotic (%) [2, 4]: 39% and 42%
- Population Fragmented Nuclei (%) [2, 4]: 11% and 18%
- Population Healthy Nuclei (%) [2, 4]: 66% and 47%
- Population Hoechst High Intensity Objects (%) [2, 4]: 1% and 8%
- Population Membrane Permeable-Phenotype (%) [2, 4]: 2% and 7%
- Population Mitochondria Different-Phenotype (%) [2, 4]: 4% and 7%
- Population Mitotic Cells (%) [2, 4]: 60% and 57%
- Population Normal (%) [2, 4]: 98% and 91%
- Population Pyknosed Nuclei (%) [2, 4]: 21% and 33%
- Population Tubulin-Different-Phenotype (%) [2, 4]: 23% and 41%
- Population Apoptotic (%) [2, 5]: 56% and 48%
- Population Fragmented Nuclei (%) [2, 5]: 28% and 35%
- Population Healthy Nuclei (%) [2, 5]: 47% and 30%
- Population Hoechst High Intensity Objects (%) [2, 5]: 13% and 8%
- Population Membrane Permeable-Phenotype (%) [2, 5]: 1% and 4%
- Population Mitochondria Different-Phenotype (%) [2, 5]: 22% and 16%
- Population Mitotic Cells (%) [2, 5]: 43% and 51%
- Population Normal (%) [2, 5]: 86% and 91%
- Population Pyknosed Nuclei (%) [2, 5]: 24% and 33%
- Population Tubulin-Different-Phenotype (%) [2, 5]: 69% and 64%
- Total Cell Count [2, 5]: 209 and 89
- Population Apoptotic (%) [2, 6]: 36% and 48%
- Population Fragmented Nuclei (%) [2, 6]: 12% and 26%
- Population Healthy Nuclei (%) [2, 6]: 69% and 47%
- Population Hoechst High Intensity Objects (%) [2, 6]: 2% and 4%
- Population Membrane Permeable-Phenotype (%) [2, 6]: 2% and 4%
- Population Mitochondria Different-Phenotype (%) [2, 6]: 6%
- Population Mitotic Cells (%) [2, 6]: 63% and 51%
- Population Normal (%) [2, 6]: 97% and 95%
- Population Pyknosed Nuclei (%) [2, 6]: 18% and 26%
- Population Tubulin-Different-Phenotype (%) [2, 6]: 28% and 47%
- Total Cell Count [2, 6]: 123
- Population Apoptotic (%) [2, 7]: 64% and 56%
- Population Fragmented Nuclei (%) [2, 7]: 29% and 45%
- Population Healthy Nuclei (%) [2, 7]: 44% and 36%
- Population Hoechst High Intensity Objects (%) [2, 7]: 13% and 5%
- Population Membrane Permeable-Phenotype (%) [2, 7]: 1% and 0%
- Population Mitochondria Different-Phenotype (%) [2, 7]: 24% and 9%
- Population Mitotic Cells (%) [2, 7]: 35% and 43%
- Population Normal (%) [2, 7]: 86% and 94%
- Population Pyknosed Nuclei (%) [2, 7]: 25% and 18%
- Population Tubulin-Different-Phenotype (%) [2, 7]: 68% and 71%
- Total Cell Count [2, 7]: 191 and 93
- Population Apoptotic (%) [2, 8]: 57% and 38%
- Population Fragmented Nuclei (%) [2, 8]: 15% and 33%
- Population Healthy Nuclei (%) [2, 8]: 65% and 42%
- Population Hoechst High Intensity Objects (%) [2, 8]: 5%
- Population Membrane Permeable-Phenotype (%) [2, 8]: 4% and 7%
- Population Mitochondria Different-Phenotype (%) [2, 8]: 5%
- Population Mitotic Cells (%) [2, 8]: 42% and 61%
- Population Normal (%) [2, 8]: 94%
- Population Pyknosed Nuclei (%) [2, 8]: 19% and 24%
- Population Tubulin-Different-Phenotype (%) [2, 8]: 32% and 54%
- Total Cell Count [2, 8]: 115
- Population Apoptotic (%) [2, 9]: 84% and 66%
- Population Fragmented Nuclei (%) [2, 9]: 38% and 37%
- Population Healthy Nuclei (%) [2, 9]: 35% and 51%
- Population Hoechst High Intensity Objects (%) [2, 9]: 23% and 8%
- Population Membrane Permeable-Phenotype (%) [2, 9]: 5% and 2%
- Population Mitochondria Different-Phenotype (%) [2, 9]: 37% and 15%
- Population Mitotic Cells (%) [2, 9]: 15% and 33%
- Population Normal (%) [2, 9]: 76% and 91%
- Population Pyknosed Nuclei (%) [2, 9]: 26% and 11%
- Population Tubulin-Different-Phenotype (%) [2, 9]: 80% and 65%
- Total Cell Count [2, 9]: 188 and 85
- Population Apoptotic (%) [3, 4]: 63% and 71%
- Population Fragmented Nuclei (%) [3, 4]: 23% and 35%
- Population Healthy Nuclei (%) [3, 4]: 65% and 55%
- Population Hoechst High Intensity Objects (%) [3, 4]: 1% and 4%
- Population Membrane Permeable-Phenotype (%) [3, 4]: 4% and 8%
- Population Mitochondria Different-Phenotype (%) [3, 4]: 3% and 4%
- Population Mitotic Cells (%) [3, 4]: 36% and 28%
- Population Normal (%) [3, 4]: 98% and 95%
- Population Pyknosed Nuclei (%) [3, 4]: 10% and 8%
- Population Tubulin-Different-Phenotype (%) [3, 4]: 3% and 11%
- Population Apoptotic (%) [3, 5]: 79% and 71%
- Population Fragmented Nuclei (%) [3, 5]: 31% and 12%
- Population Healthy Nuclei (%) [3, 5]: 57% and 82%
- Population Hoechst High Intensity Objects (%) [3, 5]: 3% and 2%
- Population Membrane Permeable-Phenotype (%) [3, 5]: 11% and 5%
- Population Mitochondria Different-Phenotype (%) [3, 5]: 5% and 1%
- Population Mitotic Cells (%) [3, 5]: 20% and 28%
- Population Normal (%) [3, 5]: 96% and 97%
- Population Pyknosed Nuclei (%) [3, 5]: 11% and 5%
- Population Tubulin-Different-Phenotype (%) [3, 5]: 4% and 0%
- Population Apoptotic (%) [3, 6]: 78% and 75%
- Population Fragmented Nuclei (%) [3, 6]: 26% and 20%
- Population Healthy Nuclei (%) [3, 6]: 64% and 63%
- Population Hoechst High Intensity Objects (%) [3, 6]: 1% and 2%
- Population Membrane Permeable-Phenotype (%) [3, 6]: 9% and 6%
- Population Mitochondria Different-Phenotype (%) [3, 6]: 4% and 2%
- Population Mitotic Cells (%) [3, 6]: 21% and 25%
- Population Normal (%) [3, 6]: 98% and 97%
- Population Pyknosed Nuclei (%) [3, 6]: 8% and 15%
- Population Tubulin-Different-Phenotype (%) [3, 6]: 5% and 2%
- Population Apoptotic (%) [3, 7]: 84% and 90%
- Population Fragmented Nuclei (%) [3, 7]: 30% and 12%
- Population Healthy Nuclei (%) [3, 7]: 55% and 77%
- Population Hoechst High Intensity Objects (%) [3, 7]: 4%
- Population Membrane Permeable-Phenotype (%) [3, 7]: 13% and 9%
- Population Mitochondria Different-Phenotype (%) [3, 7]: 5% and 4%
- Population Mitotic Cells (%) [3, 7]: 15% and 9%
- Population Normal (%) [3, 7]: 95%
- Population Pyknosed Nuclei (%) [3, 7]: 13% and 9%
- Population Tubulin-Different-Phenotype (%) [3, 7]: 4% and 5%
- Population Apoptotic (%) [3, 8]: 85% and 78%
- Population Fragmented Nuclei (%) [3, 8]: 28% and 29%
- Population Healthy Nuclei (%) [3, 8]: 59% and 53%
- Population Hoechst High Intensity Objects (%) [3, 8]: 3%
- Population Membrane Permeable-Phenotype (%) [3, 8]: 6% and 11%
- Population Mitochondria Different-Phenotype (%) [3, 8]: 5% and 6%
- Population Mitotic Cells (%) [3, 8]: 14% and 21%
- Population Normal (%) [3, 8]: 96%
- Population Pyknosed Nuclei (%) [3, 8]: 12% and 17%
- Population Tubulin-Different-Phenotype (%) [3, 8]: 3% and 4%
- Population Apoptotic (%) [3, 9]: 88%
- Population Fragmented Nuclei (%) [3, 9]: 34% and 16%
- Population Healthy Nuclei (%) [3, 9]: 44% and 70%
- Population Hoechst High Intensity Objects (%) [3, 9]: 9% and 5%
- Population Membrane Permeable-Phenotype (%) [3, 9]: 16% and 7%
- Population Mitochondria Different-Phenotype (%) [3, 9]: 9% and 3%
- Population Mitotic Cells (%) [3, 9]: 11%
- Population Normal (%) [3, 9]: 90% and 94%
- Population Pyknosed Nuclei (%) [3, 9]: 21% and 13%
- Population Tubulin-Different-Phenotype (%) [3, 9]: 9% and 2%
